Experimental data from different studies.
Each line is one published result; the experiments were not run side by side.
Target: Mitogen-activated protein kinase 1 (MAPK1, Homo sapiens, UniProt P28482)

Compound | read-out | technique | tested at | remaining binding [%]
CN(CCCC(F)(F)F)c1nccc(-c2cnn3ncccc23)n1 | binding |  | 1 µM | 100
COc1cccc(CNC(=O)c2nc3scc(COCc4ccc(C(=O)O)cc4)c3c(=O)[nH]2)c1 | cell-free assay | competition with immobilised ligand | 1 µM | 100
CCN1CCN(Cc2ccc(C(=O)Nc3ccc(C)c(Oc4ccc5c(c4)CC(=O)N5)c3)cc2C(F)(F)F)CC1 | binding | competition with immobilised ligand | 1 µM | 100
O=C(c1ccc(Nc2ncc(Cl)c(-c3ccc(Cl)s3)n2)cc1)N1CCC(N2CCCC2)CC1 | binding | competition with immobilised ligand | 1 µM | 100
CN(C)c1nccc(-c2cnn3ncccc23)n1 | binding |  | 1 µM | 100
FC(F)(F)Oc1cccc(-c2cnc3ccc(-c4ccncc4)nn23)c1 | cell-free assay | competition with immobilised ligand | 5 µM | 100
C[C@H]1CCN(c2nccc(-c3cnn4ncccc34)n2)C1 | binding |  | 1 µM | 100
O=C(NCC1CCOCC1)c1n[nH]cc1NC(=O)c1c(F)cccc1F | binding | competition with immobilised ligand | 1 µM | 87
CCCCN(CCCC)C(=O)CN1C[C@@H](c2cc(OC)c3c(c2)OCO3)[C@H](C(=O)O)[C@H]1CC(C)(C)CCC | cell-free assay | competition with immobilised ligand | 1 µM | 82.1
O=C(NCCCN1CCOCC1)c1ccc(Nc2ncc(Cl)c(-c3ccc(Cl)s3)n2)cc1 | binding | competition with immobilised ligand | 1 µM | 100
C[C@@H](c1ccc(-n2cnc3c(N)ncnc32)cc1)N1CCc2nn(C)c(Cc3ccccc3)c2C1=O | binding | competition with immobilised ligand | 0.1 µM | 91
COc1ncc2cc3ccccc3nc2c1C#N | cell-free assay | competition with immobilised ligand | 5 µM | 100
CCCOc1ccc([C@@H]2[C@@H](C(=O)O)[C@H](c3ccc4c(c3)OCO4)CN2CC(=O)Nc2c(CC)cccc2CC)cc1 | cell-free assay | competition with immobilised ligand | 1 µM | 100
c1cnn2ncc(-c3ccnc(N4CCC45COC5)n3)c2c1 | binding |  | 1 µM | 100
CNC(=O)Nc1ccc2c(c1)[C@@]1(CC2)OC(=O)N(CC(=O)N(Cc2ccc(F)cc2)[C@@H](C)C(F)(F)F)C1=O | cell-free assay | competition with immobilised ligand | 1 µM | 91
N[C@@H]1CCN(c2nccc(-c3cnn4ncccc34)n2)C1 | binding |  | 1 µM | 100
c1cncc(-c2cccc(Nc3nccc(NC4CCCCC4)n3)c2)c1 | binding | competition with immobilised ligand | 10 µM | 92
CC1CCCN1c1nccc(-c2cnn3ncccc23)n1 (stereo not shown) | binding |  | 1 µM | 95
CSc1cccnc1N1CCN(Cc2nc3ccccc3[nH]2)CC1 | cell-free assay | competition with immobilised ligand | 1 µM | 93
COc1cnc(Nc2cccc(S(N)(=O)=O)c2)nc1N1CCN(c2ccccc2)CC1 | binding | competition with immobilised ligand | 1 µM | 100
C[C@@H]1CN(c2cc(-c3n[nH]c4ccc(OC5(C)CC5)cc34)ncn2)C[C@H](C)O1 | cell-free assay | competition with immobilised ligand | 0.1 µM | 98
O=C(c1ccc(Nc2nccc(-c3cc4ccccc4s3)n2)cc1)N1CCC(N2CCCC2)CC1 | binding | competition with immobilised ligand | 1 µM | 100
